ChEMBL document CHEMBL4673335, “Store-Operated Calcium Entry as a Therapeutic Target in Acute Pancreatitis: Discovery and Development of Drug-Like SOCE Inhibitors” (J Med Chem, 2020)
In brackets after ≈: the same amount, converted by molar mass. Blank lines part the entries; values can stand above or below the compound they belong to. Activity calls are given as the source filed them. The calls are words filed in the database; no cut-off is given here.

Experiments:
[1] = Metabolic stability in mouse liver microsomes assessed as compound remaining after 1 hr; type: ADME, Microsome; conditions: read-out: Stabilty
In short: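 Pooled male CD-1 mouse liver microsomes (20 mg/mL protein stock), NADPH-activated. Substrate at 5 μM. Residual parent measured after 1 h incubation.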

[2] = Thermodynamic aqueous solubility; type: physicochemical; conditions: read-out: Therm_solubility
In short: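 About 3 mg compound in 3 mL deionized water, vortexed, sonicated 5 min, then shaken overnight at 25 °C. Filtered through a 0.22 μm membrane, DMSO added, diluted about 1:10 in water. Quantified by LC–UV against DMSO standard solutions.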

[3] = Thermodynamic aqueous solubility at 6 mg/mL in saline containing 10% DMSO + 20% PEG400; conditions: buffer
[4] = Half life in C57BL/6 mouse ip dosed as single administration measured up to 24 hrs; conditions: in vivo
ORAI1/STIM1 = ORAI1/STIM1 (Homo sapiens, UniProt Q13586+Q96D31); experiment: Inhibition of STIM1/Orai1 (unknown origin) expressed in HEK293 cells assessed as reduction in tBHQ-induced calcium response; type: cell-based
Sequence of ORAI1/STIM1 (Q96D31 whole entry): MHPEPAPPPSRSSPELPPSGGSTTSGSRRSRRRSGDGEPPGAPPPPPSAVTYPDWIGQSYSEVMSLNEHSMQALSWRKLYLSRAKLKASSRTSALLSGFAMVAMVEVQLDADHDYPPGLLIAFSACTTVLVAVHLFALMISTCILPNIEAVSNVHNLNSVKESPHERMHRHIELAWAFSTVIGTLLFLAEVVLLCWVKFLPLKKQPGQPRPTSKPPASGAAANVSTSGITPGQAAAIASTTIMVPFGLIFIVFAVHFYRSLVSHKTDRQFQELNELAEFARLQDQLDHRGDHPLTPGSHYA
Sequence of ORAI1/STIM1 (Q13586 whole entry): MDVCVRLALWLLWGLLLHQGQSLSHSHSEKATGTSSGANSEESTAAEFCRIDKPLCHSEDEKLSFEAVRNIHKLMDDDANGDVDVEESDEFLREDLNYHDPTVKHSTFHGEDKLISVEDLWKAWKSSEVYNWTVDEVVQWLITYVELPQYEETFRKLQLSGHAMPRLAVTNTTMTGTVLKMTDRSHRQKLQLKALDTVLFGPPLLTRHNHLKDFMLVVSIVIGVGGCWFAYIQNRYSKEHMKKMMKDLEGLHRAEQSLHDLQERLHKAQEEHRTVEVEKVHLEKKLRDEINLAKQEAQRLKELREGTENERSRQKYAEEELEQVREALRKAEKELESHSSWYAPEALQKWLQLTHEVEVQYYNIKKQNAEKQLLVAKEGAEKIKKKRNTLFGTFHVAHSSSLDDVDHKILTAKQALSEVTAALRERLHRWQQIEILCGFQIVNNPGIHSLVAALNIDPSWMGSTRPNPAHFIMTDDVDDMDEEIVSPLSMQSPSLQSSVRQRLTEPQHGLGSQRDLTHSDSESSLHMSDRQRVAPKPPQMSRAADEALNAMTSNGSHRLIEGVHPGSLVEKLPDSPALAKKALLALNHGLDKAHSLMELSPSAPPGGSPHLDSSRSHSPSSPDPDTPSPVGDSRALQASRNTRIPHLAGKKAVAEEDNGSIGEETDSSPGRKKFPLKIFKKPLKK

[5] = biological target: T1, ORAI1/STIM1 (Homo sapiens) (UniProt Q96D31+Q13586); experiment: Inhibition of STIM1/Orai1 (unknown origin) expressed in HEK293 cells assessed as reduction in tBHQ-induced calcium response by measuring decrease in slope of calcium entry at 10 uM relative to control; type: cell-based
T1 sequence (Q13586 23-685 partner limits assumed): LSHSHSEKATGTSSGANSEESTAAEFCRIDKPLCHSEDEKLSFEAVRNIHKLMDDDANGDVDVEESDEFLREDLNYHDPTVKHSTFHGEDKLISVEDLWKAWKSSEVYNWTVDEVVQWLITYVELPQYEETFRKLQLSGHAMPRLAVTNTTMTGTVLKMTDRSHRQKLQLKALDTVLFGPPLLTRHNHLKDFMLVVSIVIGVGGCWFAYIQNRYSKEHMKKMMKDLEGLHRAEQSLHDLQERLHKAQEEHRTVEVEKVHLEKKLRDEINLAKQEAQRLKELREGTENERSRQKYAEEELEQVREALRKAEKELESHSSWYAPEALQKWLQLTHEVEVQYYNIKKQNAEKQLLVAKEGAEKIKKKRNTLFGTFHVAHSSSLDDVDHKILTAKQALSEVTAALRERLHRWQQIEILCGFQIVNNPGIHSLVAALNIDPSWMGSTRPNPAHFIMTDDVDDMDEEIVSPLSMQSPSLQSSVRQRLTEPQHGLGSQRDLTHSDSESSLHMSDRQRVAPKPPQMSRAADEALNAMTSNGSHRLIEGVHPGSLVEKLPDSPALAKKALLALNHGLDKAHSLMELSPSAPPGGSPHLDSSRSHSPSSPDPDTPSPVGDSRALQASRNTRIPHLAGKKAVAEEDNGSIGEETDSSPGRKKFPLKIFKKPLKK
T1 sequence (Q96D31 whole entry): as the sequence (Q96D31 whole entry) above
In short: (§1)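 HEK cells, calcium imaging by fluorescence microscopy. Ca2+ added after 600 s and intracellular levels recorded. Traces averaged over 200 cells, then scored as AUC, peak amplitude and slope of the Ca2+ rise versus untreated control. Compound working solutions diluted from a 50 mM DMSO stock to 0.1% DMSO in physiologic buffer.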

[6] = biological target: T1, ORAI1/STIM1 (Homo sapiens); experiment: Inhibition of STIM1/Orai1 (unknown origin) expressed in HEK293 cells assessed as reduction in tBHQ-induced calcium response at 10 uM relative to control; type: cell-based; conditions: dose 10.0 µM; in short: as §1
[7] = Inhibition of CRAC (unknown origin); parameters: species or system Homo sapiens
[8] = Drug metabolism in mouse liver microsomes assessed as O-demethylation; type: ADME, Microsome
In short: (§2)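 Pooled male CD-1 mouse liver microsomes, phase I and glucuronidation (phase II) incubations. Substrate at 50 μM. Metabolites characterized by HRMS. For metabolic activation studies, 3 mM GSH added as trapping agent.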

HEK293 [9] = experiment: Cytotoxicity in HEK293 cells assessed as cell viability at 10 uM after 24 hrs by MTT assay; type: cell-based; conditions: human, hek293, 24 h
In short: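 MTT viability assay. HEK cells seeded at 20,000 per well, treated 24 h after plating for a further 24 h. MTT at 0.25 mg/mL final for 60 min at 37 °C. Crystals dissolved in isopropyl alcohol/HCl (1 M), absorbance read at 570 nm. Compounds diluted to 0.1% DMSO in culture medium.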

HEK293 [10] = experiment: Cytotoxicity in HEK293 cells assessed as cell viability at 50 uM after 72 hrs in presence of excess uridine by MTT assay; type: cell-based; conditions: human, hek293, 72 h
In short: (§3)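 MTT viability in HEK cells after 72 h treatment at 50 μM, with or without 100 μM uridine. MTT at 0.25 mg/mL final for 60 min at 37 °C, solubilized in isopropyl alcohol/HCl (1 M), absorbance read at 570 nm. Mean ± SEM, Student t-test against control.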

[11] = biological target: T1, ORAI1/STIM1 (Homo sapiens); experiment: Inhibition of STIM1/Orai1 (unknown origin) expressed in HEK293 cells assessed as reduction in tBHQ-induced calcium response by measuring decrease in peak amplitude of calcium entry at 10 uM relative to control; type: cell-based; in short: as §1
[12] = Drug metabolism in mouse liver microsomes assessed as amide hydrolysis; type: ADME, Microsome; in short: as §2
[13] = biological target: T1, ORAI1/STIM1 (Homo sapiens); experiment: Inhibition of STIM1/Orai1 (unknown origin) expressed in HEK293 cells assessed as reduction in tBHQ-induced calcium response by measuring decrease in calcium entry AUC at 10 uM relative to control; type: cell-based; in short: as §1
HEK293 [14] = experiment: Cytotoxicity in HEK293 cells assessed as cell viability at 50 uM after 72 hrs by MTT assay; type: cell-based; conditions: human, hek293, 72 h; in short: as §3
[15] = Drug metabolism in mouse liver microsomes assessed as acyl glucuronide metabolite formation in presence of UDPGA by high-resolution mass spectrometry; type: ADME, Microsome; in short: as §2
HEK293 [16] = experiment: Cytotoxicity in HEK293 cells assessed as cell viability up to 60 uM after 72 hrs in presence of excess uridine by MTT assay; type: cell-based; conditions: human, hek293, 72 h
[17] = Drug metabolism in mouse liver microsomes assessed as O-demethylation by high-resolution mass spectrometry; type: ADME, Microsome; in short: as §2
[18] = Drug metabolism in mouse liver microsomes assessed as hydroxylation by high-resolution mass spectrometry; type: ADME, Microsome; in short: as §2
[19] = Cmax in C57BL/6 mouse at 7 mg/kg, iv dosed as single administration measured up to 24 hrs; type: ADME, organism-based; parameters: route intravenous, dose 7 mg/kg, time <=24; conditions: in vivo
[20] = Clearance in C57BL/6 mouse at 7 mg/kg, iv dosed as single administration measured up to 24 hrs; type: ADME, organism-based; conditions: in vivo
[21] = Volume of distribution in C57BL/6 mouse at 7 mg/kg, iv dosed as single administration measured up to 24 hrs; type: ADME, organism-based; conditions: in vivo
[22] = Half life in C57BL/6 mouse at 7 mg/kg, iv dosed as single administration measured up to 24 hrs; type: ADME, organism-based; conditions: in vivo
[23] = Drug metabolism in mouse liver microsomes assessed as oxidation by high-resolution mass spectrometry; type: ADME, Microsome; in short: as §2

remaining at 1 h [1]: 75%
solubility thermodynamic [2]: 1530 µg/mL
Therm_solubility [3]: Soluble
SMILES: COc1cccc(-c2ccc(-n3cc(-c4cccc(C(=O)[O-])c4)nn3)cc2)c1OC.[Na+]

half-life [4]: 1.3 h
SMILES: CCCC(C)OC(=O)c1cnn(-c2ccc(-n3cc(-c4cccc(C(=O)O)c4)nn3)cc2)c1C(F)(F)F (stereo not given)

IC50 (ORAI1/STIM1): 228 nM
inhibition [5]: Active
inhibition [6]: 90.8%
IC50 [7]: 1400 nM
Drug metabolism [8]: Metabolite_Detected
remaining at 1 h [1]: 15%
inhibition [11]: Active
Drug metabolism [12]: Metabolite_Detected
solubility thermodynamic [2]: 0.28 µg/mL (≈ 0.795 µM)
inhibition [13]: Active
SMILES: COc1ccc(OC)c(-c2ccc(NC(=O)c3ccncc3F)cc2)c1
Activity (HEK293 [9]): 75.8%
Activity (HEK293 [10]): Non-Toxic
Activity (HEK293 [14]): Toxic

IC50 (ORAI1/STIM1): 851 nM
Drug metabolism [15]: Metabolite_Detected
Drug metabolism [17]: Metabolite_Detected
Drug metabolism [18]: Metabolite_Detected
Cmax [19]: 16800 ng/mL
CL [20]: 8.3 mL/min/kg
Vd [21]: 2.3 L/kg
t1/2 [22]: 3.2 h
Drug metabolism [23]: Metabolite_Detected
SMILES: COc1cccc(-c2ccc(-n3cc(-c4cccc(C(=O)O)c4)nn3)cc2)c1OC
Activity (HEK293 [16]): Non-Toxic
Activity (HEK293 [9]): 85.6%
Activity (HEK293 [10]): Non-Toxic
Activity (HEK293 [14]): Non-Toxic
